Measurements: PMC5131535 (ACS chemical neuroscience, 2016)
Where “and” joins values, the source holds several entries; their conditions need not be identical. Equal entries are not always repeated. Entries after “also recorded” stand apart in the source; their conditions may differ. Where two headings read alike, the source gives them in different places.

Tests used:
Dopamine D2S receptor = Dopamine D2S receptor (Homo sapiens, UniProt P14416); test: Lead Profiling Screen; format: binding; settings: significant interaction
Sequence of Dopamine D2S receptor (P14416 1-414 isoform P14416-2): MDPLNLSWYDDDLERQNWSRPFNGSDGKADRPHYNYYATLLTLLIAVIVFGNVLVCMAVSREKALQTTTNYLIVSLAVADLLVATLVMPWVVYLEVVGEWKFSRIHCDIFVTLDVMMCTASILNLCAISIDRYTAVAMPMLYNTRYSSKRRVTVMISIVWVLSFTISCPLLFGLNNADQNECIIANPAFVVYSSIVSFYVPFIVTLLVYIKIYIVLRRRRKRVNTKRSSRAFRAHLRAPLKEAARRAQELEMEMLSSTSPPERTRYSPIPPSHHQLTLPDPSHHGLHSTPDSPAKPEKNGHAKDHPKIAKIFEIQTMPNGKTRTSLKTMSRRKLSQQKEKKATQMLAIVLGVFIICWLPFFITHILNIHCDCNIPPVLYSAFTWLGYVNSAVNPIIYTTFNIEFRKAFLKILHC

Kir7.1 = target: T1, Kir7.1 (Homo sapiens, UniProt O60928, M125R); test: Whole-cell patch clamp electrophysiology, Kir7.1; format: cell-based
T1 sequence (O60928 1-360 M125R): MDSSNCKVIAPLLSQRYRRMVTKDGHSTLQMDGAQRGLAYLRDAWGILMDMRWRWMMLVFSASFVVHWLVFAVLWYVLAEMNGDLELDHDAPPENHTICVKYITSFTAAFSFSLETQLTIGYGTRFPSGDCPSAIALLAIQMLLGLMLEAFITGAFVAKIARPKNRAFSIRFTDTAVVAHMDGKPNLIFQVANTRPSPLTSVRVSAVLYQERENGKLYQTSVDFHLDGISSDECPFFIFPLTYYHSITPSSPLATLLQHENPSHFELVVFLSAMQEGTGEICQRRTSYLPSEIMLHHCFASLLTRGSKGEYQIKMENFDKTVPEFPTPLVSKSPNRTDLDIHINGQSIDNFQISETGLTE
In short: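 Human Kir7.1 (WT or mutant) was transiently co-transfected with EGFP into HEK-293T cells, which were replated next day on poly-L-lysine coverslips. Whole-cell clamp used bath 5 mM KCl, pH 7.4, and pipette 135 mM KCl, pH 7.3. Cells were held at −75 mV, stepped 500 ms to −120 mV, then ramped to 120 mV, every 5 s. Increasing test-compound doses were superfused, then BaCl₂ block; current read at −120 mV; variable-slope Hill fit, mean of n = 5.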

Dopamine D4.2 receptor = Dopamine D4.2 receptor (Homo sapiens, UniProt P21917, DEL265-296); test: Lead Profiling Screen; format: binding; settings: significant interaction
Kir4.1 = target: T2, Kir4.1 (Homo sapiens, UniProt P78508); test: Tl+ flux selectivity assay, Kir4.1; format: cell-based; settings: for Kir Channel Selectivity (Fold) 4.1: Thallium flux, Kir7.1 over Kir4.1
T2 sequence (P78508 1-379): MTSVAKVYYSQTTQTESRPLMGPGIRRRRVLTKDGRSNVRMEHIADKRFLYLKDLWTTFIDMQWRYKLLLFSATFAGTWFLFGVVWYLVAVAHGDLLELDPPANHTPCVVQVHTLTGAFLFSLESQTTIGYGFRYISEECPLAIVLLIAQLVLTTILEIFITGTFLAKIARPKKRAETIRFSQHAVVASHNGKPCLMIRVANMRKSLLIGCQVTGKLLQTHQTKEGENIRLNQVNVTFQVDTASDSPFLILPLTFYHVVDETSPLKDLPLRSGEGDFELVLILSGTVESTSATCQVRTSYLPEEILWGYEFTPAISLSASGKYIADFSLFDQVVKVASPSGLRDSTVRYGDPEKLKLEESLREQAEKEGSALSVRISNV
In short: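 Tetracycline-inducible stable T-REx-HEK-293 lines, induced overnight with 1 µg/ml tetracycline in DMEM/10% dialyzed FBS. Cells loaded 1 hr with 1.2 µM Thallos-AM in HBSS/20 mM HEPES pH 7.3 with 0.01% Pluronic F-127. Baseline fluorescence (ex 470, em 540 nm) read at 1 Hz before adding stimulus buffer with 1.8 mM Tl₂SO₄. Traces normalized to first point and vehicle-subtracted; slope taken 5–20 s post-Tl⁺; IC50 by nonlinear regression of CRCs.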

Kir3.1/3.2 = target: T3, Kir3.1/3.2 (Homo sapiens, UniProt P48051+P48549); test: Tl+ flux selectivity assay, Kir3.1/3.2; format: cell-based; settings: for Kir Channel Selectivity (Fold) 3.1/3.2: Thallium flux, Kir7.1 over Kir3.1/3.2
T3 sequence (P48549 1-501): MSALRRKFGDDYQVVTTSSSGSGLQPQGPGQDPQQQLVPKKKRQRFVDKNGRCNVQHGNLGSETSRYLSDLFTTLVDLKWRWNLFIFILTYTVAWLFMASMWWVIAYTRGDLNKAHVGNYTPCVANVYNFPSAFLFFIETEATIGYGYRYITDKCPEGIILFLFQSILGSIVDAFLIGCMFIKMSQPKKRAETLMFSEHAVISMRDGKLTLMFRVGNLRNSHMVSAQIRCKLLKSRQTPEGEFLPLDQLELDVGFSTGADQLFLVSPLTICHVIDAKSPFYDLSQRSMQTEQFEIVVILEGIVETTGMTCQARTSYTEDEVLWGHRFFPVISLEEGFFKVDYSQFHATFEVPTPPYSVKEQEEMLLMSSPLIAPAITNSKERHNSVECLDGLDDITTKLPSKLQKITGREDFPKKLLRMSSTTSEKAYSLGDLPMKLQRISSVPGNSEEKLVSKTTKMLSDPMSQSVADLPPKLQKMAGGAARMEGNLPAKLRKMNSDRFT
T3 sequence (P48051 1-423): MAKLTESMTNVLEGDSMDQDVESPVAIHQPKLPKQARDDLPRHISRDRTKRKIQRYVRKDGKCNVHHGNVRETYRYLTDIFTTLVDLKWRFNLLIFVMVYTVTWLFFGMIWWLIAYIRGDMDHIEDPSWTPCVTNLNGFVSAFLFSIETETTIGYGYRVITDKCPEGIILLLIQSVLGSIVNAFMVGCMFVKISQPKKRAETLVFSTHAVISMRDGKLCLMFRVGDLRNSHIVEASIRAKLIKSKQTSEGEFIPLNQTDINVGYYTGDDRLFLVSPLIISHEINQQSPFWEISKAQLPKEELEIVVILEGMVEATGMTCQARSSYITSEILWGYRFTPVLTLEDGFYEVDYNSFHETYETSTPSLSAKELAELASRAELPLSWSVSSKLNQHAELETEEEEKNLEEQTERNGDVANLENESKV

[1] = Protein binding in plasma; settings: mouse
Kir7.1 pore mutants [2] = target: Kir7.1 pore mutants (Homo sapiens, UniProt O60928, I160M); format: cell-based; settings: 3 µM, -120 mV
Sequence of Kir7.1 pore mutants (Homo sapiens, UniProt O60928, I160M) (O60928 whole entry I160M): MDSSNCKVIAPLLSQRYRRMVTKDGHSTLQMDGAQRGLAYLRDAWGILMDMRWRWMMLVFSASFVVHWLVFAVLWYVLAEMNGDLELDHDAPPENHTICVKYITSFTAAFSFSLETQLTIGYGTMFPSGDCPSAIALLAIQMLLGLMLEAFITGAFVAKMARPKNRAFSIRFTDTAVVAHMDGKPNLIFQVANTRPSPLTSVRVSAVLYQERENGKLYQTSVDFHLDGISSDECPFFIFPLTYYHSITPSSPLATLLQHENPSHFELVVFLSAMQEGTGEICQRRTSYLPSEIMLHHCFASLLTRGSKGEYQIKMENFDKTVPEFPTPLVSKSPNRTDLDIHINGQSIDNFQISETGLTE
In short: (§1)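 Single pore-lining residues were mutated on a WT or M125R Kir7.1 background and expressed transiently with EGFP in HEK-293T cells. The whole-cell step-ramp protocol from a −75 mV holding potential was used, with test compound at 3 µM. Read-out was % inhibition of current at −120 mV, mean ± SEM, tested against the respective parent channel (P < 0.05).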

Kir7.1 pore mutants [3] = target: Kir7.1 pore mutants (Homo sapiens, UniProt O60928, L146V); format: cell-based; settings: 3 µM, -120 mV
Sequence of Kir7.1 pore mutants (Homo sapiens, UniProt O60928, L146V) (O60928 whole entry L146V): as the sequence (O60928 whole entry I160M) above, with L146V, M160I counted along it
In short: as §1

Kir7.1 pore mutants [4] = target: Kir7.1 pore mutants (Homo sapiens, UniProt O60928, A161S); format: cell-based; settings: 3 µM, -120 mV
Sequence of Kir7.1 pore mutants (Homo sapiens, UniProt O60928, A161S) (O60928 whole entry A161S): as the sequence (O60928 whole entry I160M) above, with M160I, A161S counted along it
In short: as §1

Kir7.1 pore mutants [5] = target: Kir7.1 pore mutants (Homo sapiens, UniProt O60928, T153C); format: cell-based; settings: 3 µM, -120 mV
Sequence of Kir7.1 pore mutants (Homo sapiens, UniProt O60928, T153C) (O60928 whole entry T153C): as the sequence (O60928 whole entry I160M) above, with T153C, M160I counted along it
In short: as §1

Kir7.1 pore mutants [6] = format: cell-based, human; settings: 3 µM, -120 mV
In short: as §1

| Radioligand displacement, Dopamine D2S receptor (Dopamine D2S receptor) | IC50 (Kir7.1; Kir7.1 IC50 (Patch clamp), -120 mV) | Radioligand displacement, Dopamine D4.2 receptor (Dopamine D4.2 receptor) | Kir Channel Selectivity (Fold) 4.1 (Kir4.1; listed as 19 (ML418)) | Kir Channel Selectivity (Fold) 3.1/3.2 (Kir3.1/3.2; listed as 19 (ML418)) | fraction unbound [1] | Structure (SMILES) | Kir Channel Selectivity (Fold) 4.1 (Kir4.1) | Kir Channel Selectivity (Fold) 3.1/3.2 (Kir3.1/3.2) | IC50 (Kir7.1; read-out: Kir7.1 IC50 (Patch clamp), -120 mV) | Effect of mutation I160M on Kir7.1 inhibition (Kir7.1 pore mutants [2]) | Effect of mutation L146V on Kir7.1 inhibition (Kir7.1 pore mutants [3]) | Effect of mutation A161S on Kir7.1 inhibition (Kir7.1 pore mutants [4]) | Effect of mutation T153C/WT on channel inhibition (Kir7.1 pore mutants [5]) | Effect of double mutation E149Q and A150S on sensitivity (Kir7.1 pore mutants [6]) | Effect of mutation E149D on block (Kir7.1 pore mutants [6]) | IC50 (Kir4.1; read-out: Kir4.1 IC50 (Tl+ flux)) | IC50 (Kir3.1/3.2; read-out: Kir3.1/3.2 IC50 (Tl+ flux)) |
| --- | --- | --- | --- | --- | --- | --- | --- | --- | --- | --- | --- | --- | --- | --- | --- | --- | --- |
| > 50% | 300 nM and 310 nM | > 50% | >23 Fold | >23 Fold | 0.114 | CC(C)OC(=O)NC1CCN(Cc2cc(Cl)c3cccnc3c2O)CC1 [Compound 19, iso-Propyl (1-((5-chloro-8-hydroxyquinolin-7-yl)methyl)piperidin-4-yl)carbamate] | at least 23 Fold | at least 23 Fold | – | – | – | – | – | – | – | – | – |
| – | – | – | – | – | – | Oc1c(CN2CCC(Cc3ccccc3)CC2)cc(Cl)c2cccnc12 [VU714] | 2 Fold | >5 Fold | 1500 nM | no effect | no effect | no effect | increased channel inhibition | additive loss of VU714 sensitivity; also recorded: virtually eliminated block of the channel | no effect on block | 13000 nM | > 30000 nM |
